Measured values as given in ChEMBL document CHEMBL4334458, “Design, synthesis and antibacterial evaluation of novel 15-membered 11a-azahomoclarithromycin derivatives with the 1, 2, 3-triazole side chain” (Eur J Med Chem, 2019).
Values after ≈ are worked out from the molar mass of the structure shown.

Legend:
Assay type in all cases: functional
Streptococcus pneumoniae [1] = test: Antibacterial activity against erythromycin-resistant Streptococcus pneumoniae AB11 expressing the ermB and mefA incubated for 24 hrs by broth dilution method
Staphylococcus aureus [2] = test: Antibacterial activity against penicillin-resistant Staphylococcus aureus ATCC 31007 incubated for 24 hrs by broth dilution method; details: ATCC 31007, 24 h
Escherichia coli = test: Antibacterial activity against penicillin-susceptible Escherichia coli ATCC 25922 incubated for 24 hrs by broth dilution method; details: ATCC 25922, 24 h
Outline: (§1)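 CLSI broth microdilution in cation-adjusted Mueller-Hinton broth. Twofold dilutions spanned 0.25–128 or 0.5–256 µg/mL, with CAM and AZM as controls. Log-phase bacteria were added and incubated 24 h at 37 °C. MIC was read by turbidity as the concentration of the last clear well.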

Staphylococcus aureus [3] = test: Antibacterial activity against methicillin-resistant Staphylococcus aureus ATCC 43300 incubated for 24 hrs by broth dilution method; details: ATCC 43300, 24 h
Staphylococcus aureus [4] = test: Antibacterial activity against erythromycin-susceptible Staphylococcus aureus ATCC 25923 incubated for 24 hrs by broth dilution method; details: ATCC 25923, 24 h; outline: as §1
Pseudomonas aeruginosa = test: Antibacterial activity against penicillin-susceptible Pseudomonas aeruginosa ATCC 27853 incubated for 24 hrs by broth dilution method; details: ATCC 27853, 24 h; outline: as §1
Streptococcus pyogenes [5] = test: Antibacterial activity against erythromycin-susceptible Streptococcus pyogenes 1 clinical isolate incubated for 24 hrs by broth dilution method; outline: as §1
Bacillus subtilis = test: Antibacterial activity against penicillin-susceptible Bacillus subtilis ATCC 9372 incubated for 24 hrs by broth dilution method; details: ATCC 9372, 24 h; outline: as §1
Streptococcus pyogenes [6] = test: Antibacterial activity against erythromycin-resistant Streptococcus pyogenes 2 clinical isolate incubated for 24 hrs by broth dilution method
Streptococcus pneumoniae [7] = test: Antibacterial activity against erythromycin-resistant Streptococcus pneumoniae B1 expressing the ermB incubated for 24 hrs by broth dilution method

## CO[C@]1(C)C[C@@H](C)[C@H](O)[C@H](C)CN(C)C[C@@H](COCc2cn(-c3ccccc3)nn2)OC(=O)[C@H](C)[C@@H](O[C@H]2C[C@@](C)(OC)[C@@H](O)[C@H](C)O2)[C@H](C)[C@H]1O[C@@H]1O[C@H](C)C[C@H](N(C)C)[C@H]1O
Streptococcus pneumoniae [1]
  MIC: 64 µg/mL (≈ 71.7 µM)
Staphylococcus aureus [2]
  MIC: > 256 µg/mL
Escherichia coli
  MIC: 128 µg/mL (≈ 143 µM)
Staphylococcus aureus [3]
  MIC: 256 µg/mL (≈ 287 µM)
Staphylococcus aureus [4]
  MIC: 1 µg/mL (≈ 1.12 µM)
Pseudomonas aeruginosa
  MIC: 128 µg/mL (≈ 143 µM)
Streptococcus pyogenes [5]
  MIC: 1 µg/mL (≈ 1.12 µM)
Bacillus subtilis
  MIC: 1 µg/mL (≈ 1.12 µM)
Streptococcus pyogenes [6]
  MIC: 64 µg/mL (≈ 71.7 µM)
Streptococcus pneumoniae [7]
  MIC: 256 µg/mL (≈ 287 µM)

## COc1cccc(-n2cc(COC[C@@H]3CN(C)C[C@@H](C)[C@@H](O)[C@H](C)C[C@@](C)(OC)[C@H](O[C@@H]4O[C@H](C)C[C@H](N(C)C)[C@H]4O)[C@@H](C)[C@H](O[C@H]4C[C@@](C)(OC)[C@@H](O)[C@H](C)O4)[C@@H](C)C(=O)O3)nn2)c1
Streptococcus pneumoniae [1]
  MIC: 64 µg/mL (≈ 69.4 µM)
Staphylococcus aureus [2]
  MIC: 256 µg/mL (≈ 278 µM)
Escherichia coli
  MIC: 128 µg/mL (≈ 139 µM)
Staphylococcus aureus [3]
  MIC: 256 µg/mL (≈ 278 µM)
Staphylococcus aureus [4]
  MIC: 2 µg/mL (≈ 2.17 µM)
Pseudomonas aeruginosa
  MIC: 128 µg/mL (≈ 139 µM)
Streptococcus pyogenes [5]
  MIC: 2 µg/mL (≈ 2.17 µM)
Bacillus subtilis
  MIC: 2 µg/mL (≈ 2.17 µM)
Streptococcus pyogenes [6]
  MIC: 64 µg/mL (≈ 69.4 µM)
Streptococcus pneumoniae [7]
  MIC: 128 µg/mL (≈ 139 µM)

## CCCCc1ccc(-c2cn(C[C@H]3CN(C)C[C@@H](C)[C@@H](O)[C@H](C)C[C@@](C)(OC)[C@H](O[C@@H]4O[C@H](C)C[C@H](N(C)C)[C@H]4O)[C@@H](C)[C@H](O[C@H]4C[C@@](C)(OC)[C@@H](O)[C@H](C)O4)[C@@H](C)C(=O)O3)nn2)cc1
Streptococcus pneumoniae [1]
  MIC: 32 µg/mL (≈ 34.8 µM)
Staphylococcus aureus [2]
  MIC: 32 µg/mL (≈ 34.8 µM)
Escherichia coli
  MIC: 128 µg/mL (≈ 139 µM)
Staphylococcus aureus [3]
  MIC: 16 µg/mL (≈ 17.4 µM)
Staphylococcus aureus [4]
  MIC: 1 µg/mL (≈ 1.09 µM)
Pseudomonas aeruginosa
  MIC: 64 µg/mL (≈ 69.7 µM)
Streptococcus pyogenes [5]
  MIC: 0.06 µg/mL (≈ 0.0653 µM)
Bacillus subtilis
  MIC: 1 µg/mL (≈ 1.09 µM)
Streptococcus pyogenes [6]
  MIC: 16 µg/mL (≈ 17.4 µM)
Streptococcus pneumoniae [7]
  MIC: 16 µg/mL (≈ 17.4 µM)

## CO[C@]1(C)C[C@@H](C)[C@H](O)[C@H](C)CN(C)C[C@H](COCc2cn(-c3ccc(C(C)C)cc3)nn2)OC(=O)[C@H](C)[C@@H](O[C@H]2C[C@@](C)(OC)[C@@H](O)[C@H](C)O2)[C@H](C)[C@H]1O[C@@H]1O[C@H](C)C[C@H](N(C)C)[C@H]1O
Streptococcus pneumoniae [1]
  MIC: 32 µg/mL (≈ 34.3 µM)
Staphylococcus aureus [2]
  MIC: 128 µg/mL (≈ 137 µM)
Escherichia coli
  MIC: 64 µg/mL (≈ 68.5 µM)
Staphylococcus aureus [3]
  MIC: 64 µg/mL (≈ 68.5 µM)
Staphylococcus aureus [4]
  MIC: 1 µg/mL (≈ 1.07 µM)
Pseudomonas aeruginosa
  MIC: 16 µg/mL (≈ 17.1 µM)
Streptococcus pyogenes [5]
  MIC: 1 µg/mL (≈ 1.07 µM)
Bacillus subtilis
  MIC: 0.5 µg/mL (≈ 0.535 µM)
Streptococcus pyogenes [6]
  MIC: 32 µg/mL (≈ 34.3 µM)
Streptococcus pneumoniae [7]
  MIC: 64 µg/mL (≈ 68.5 µM)

## CCc1ccc(-n2cc(COC[C@H]3CN(C)C[C@@H](C)[C@@H](O)[C@H](C)C[C@@](C)(OC)[C@H](O[C@@H]4O[C@H](C)C[C@H](N(C)C)[C@H]4O)[C@@H](C)[C@H](O[C@H]4C[C@@](C)(OC)[C@@H](O)[C@H](C)O4)[C@@H](C)C(=O)O3)nn2)cc1
Streptococcus pneumoniae [1]
  MIC: 32 µg/mL (≈ 34.8 µM)
Staphylococcus aureus [2]
  MIC: 128 µg/mL (≈ 139 µM)
Escherichia coli
  MIC: 64 µg/mL (≈ 69.6 µM)
Staphylococcus aureus [3]
  MIC: 128 µg/mL (≈ 139 µM)
Staphylococcus aureus [4]
  MIC: 0.5 µg/mL (≈ 0.543 µM)
Pseudomonas aeruginosa
  MIC: 16 µg/mL (≈ 17.4 µM)
Streptococcus pyogenes [5]
  MIC: 0.5 µg/mL (≈ 0.543 µM)
Bacillus subtilis
  MIC: ≤ 0.25 µg/mL
Streptococcus pyogenes [6]
  MIC: 64 µg/mL (≈ 69.6 µM)
Streptococcus pneumoniae [7]
  MIC: 128 µg/mL (≈ 139 µM)

## CO[C@]1(C)C[C@@H](C)[C@H](O)[C@H](C)CN(C)C[C@H](COCc2cn(-c3ccc(OC(F)(F)F)cc3)nn2)OC(=O)[C@H](C)[C@@H](O[C@H]2C[C@@](C)(OC)[C@@H](O)[C@H](C)O2)[C@H](C)[C@H]1O[C@@H]1O[C@H](C)C[C@H](N(C)C)[C@H]1O
Streptococcus pneumoniae [1]
  MIC: 32 µg/mL (≈ 32.8 µM)
Staphylococcus aureus [2]
  MIC: 128 µg/mL (≈ 131 µM)
Escherichia coli
  MIC: 64 µg/mL (≈ 65.6 µM)
Staphylococcus aureus [3]
  MIC: 128 µg/mL (≈ 131 µM)
Staphylococcus aureus [4]
  MIC: 2 µg/mL (≈ 2.05 µM)
Pseudomonas aeruginosa
  MIC: 16 µg/mL (≈ 16.4 µM)
Streptococcus pyogenes [5]
  MIC: 2 µg/mL (≈ 2.05 µM)
Bacillus subtilis
  MIC: 1 µg/mL (≈ 1.02 µM)
Streptococcus pyogenes [6]
  MIC: 32 µg/mL (≈ 32.8 µM)
Streptococcus pneumoniae [7]
  MIC: 128 µg/mL (≈ 131 µM)

## CO[C@]1(C)C[C@@H](C)[C@H](O)[C@H](C)CN(C)C[C@@H](COCc2cn(-c3ccc(OC(F)(F)F)cc3)nn2)OC(=O)[C@H](C)[C@@H](O[C@H]2C[C@@](C)(OC)[C@@H](O)[C@H](C)O2)[C@H](C)[C@H]1O[C@@H]1O[C@H](C)C[C@H](N(C)C)[C@H]1O
Streptococcus pneumoniae [1]
  MIC: 16 µg/mL (≈ 16.4 µM)
Staphylococcus aureus [2]
  MIC: 64 µg/mL (≈ 65.6 µM)
Escherichia coli
  MIC: 128 µg/mL (≈ 131 µM)
Staphylococcus aureus [3]
  MIC: 32 µg/mL (≈ 32.8 µM)
Staphylococcus aureus [4]
  MIC: 4 µg/mL (≈ 4.1 µM)
Pseudomonas aeruginosa
  MIC: > 128 µg/mL
Streptococcus pyogenes [5]
  MIC: 4 µg/mL (≈ 4.1 µM)
Bacillus subtilis
  MIC: 2 µg/mL (≈ 2.05 µM)
Streptococcus pyogenes [6]
  MIC: 32 µg/mL (≈ 32.8 µM)
Streptococcus pneumoniae [7]
  MIC: 32 µg/mL (≈ 32.8 µM)
